Measurements pooled from the literature.
Organism: Trypanosoma brucei
Effect on: parasite growth

Cc1cc(C)c(C#N)c(SCC(=O)c2cccc(N)c2)n1
EC50 (resazurin; RHODESIENSE): 41.4 µM

CCCCCC(=O)NC(Cc1c[nH]c2ccccc12)C(=O)NC(Cc1c[nH]c2ccccc12)C(=O)NC(CC(C)C)C(=O)C1(C)CO1 (stereo not drawn)
EC50 (SYBR Green; 72 h): < 0.5 µM

Cc1ccc(Cn2cc(C(=O)N/N=C/c3ccc([N+](=O)[O-])o3)c(=O)c3cc(Cl)ccc32)cc1
EC50 (resazurin; 72 h): 0.42 µM

COc1ccc(C(=O)CSc2nc(C)cc(C)c2C#N)cc1
EC50 (resazurin): > 64 µM

C[C@@H]1C/C=C/C=C/C=C/C=C/[C@H](O[C@@H]2O[C@H](C)[C@@H](O)[C@H](N)[C@@H]2O)C[C@@H]2O[C@](O)(C[C@@H](O)C[C@H]3O[C@@H]3/C=C/C(=O)O1)C[C@H](O)[C@H]2C(=O)O
EC50 (resazurin; 48 h): 12 µM

N=C(N)c1ccc(OCCCCCOc2ccc(C(=N)N)cc2)cc1
EC50 (SYBR Green; RHODESIENSE): 0.027 µM

Cc1ccc(C(=O)Nc2ccc(S(=O)(=O)O)c3cc(S(=O)(=O)O)cc(S(=O)(=O)O)c23)cc1NC(=O)c1cccc(NC(=O)Nc2cccc(C(=O)Nc3cc(C(=O)Nc4ccc(S(=O)(=O)O)c5cc(S(=O)(=O)O)cc(S(=O)(=O)O)c45)ccc3C)c2)c1
EC50 (RHODESIENSE): 0.05 µM

Cc1cc(C)c(C#N)c(SCC(=O)c2ccccc2O)n1
EC50 (resazurin): > 64 µM

O=c1c(O[C@@H]2O[C@H](CO)[C@H](O)[C@H](O)[C@H]2O)c(-c2ccc(O)c(O)c2)oc2cc(O)cc(O)c12
EC50 (resazurin; 48 h): 50 µM

CCCCCC(=O)NC(Cc1ccc(N)cc1)C(=O)NC(Cc1ccc(N)cc1)C(=O)NC(CC(C)C)C(=O)C1(C)CO1 (stereo not drawn)
EC50 (SYBR Green; 72 h): < 0.5 µM

Cc1cc(C)c(C#N)c(NCC(O)c2ccc(F)cc2)n1 (stereo not drawn)
EC50 (resazurin; RHODESIENSE): 7.86 µM

O=C(N/N=C/c1ccc([N+](=O)[O-])o1)c1cn(Cc2ccccc2)c2ccccc2c1=O
EC50 (resazurin; 72 h): 0.57 µM
